Measured values: ChEMBL document CHEMBL1156417, “Transferable resistance to aminoglycosides by methylation of G1405 in 16S rRNA and to hydrophilic fluoroquinolones by QepA-mediated efflux in Escherichia coli” (2007)
≈ marks a conversion by molar mass, not a printed value.

Assays:
Assay type in all cases: functional
Escherichia coli [1] = assay: Antibacterial activity against Escherichia coli 1540 isolate by […]
Summary of the method: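 Disk diffusion on Mueller-Hinton agar following Comité de l'Antibiogramme de la Société Française de Microbiologie standards; clinical isolate from Belgian hospital screening; strains grown in brain heart infusion broth or agar at 37°C.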

Escherichia coli [2] = assay: Antibacterial activity against Escherichia coli C600Rif by Etest
Summary of the method: (§1)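 MIC read by Etest on Mueller-Hinton agar after 24 h incubation. Strains were grown in brain heart infusion broth or on agar at 37°C. C600Rif served as the conjugation recipient and TOP10 as the transformation recipient.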

Escherichia coli [3] = assay: Antibacterial activity against Escherichia coli TOP10 containing pIP1206 plasmid by Etest; summary of the method: as §1
Escherichia coli [4] = assay: Antibacterial activity against Escherichia coli C600Rif in presence of 40 ug/ml efflux pump inhibitor 1-(1-naphthylmethyl)-piperazine by Etest
Escherichia coli [5] = assay: Antibacterial activity against Escherichia coli C600Rif in presence of 50 ug/ml efflux pump inhibitor phenyl-arginine-beta-naphthylamide by Etest
Escherichia coli [6] = assay: Antibacterial activity against Escherichia coli C600Rif containing pIP1206 plasmid by Etest; summary of the method: as §1
Escherichia coli [7] = assay: microbe, parasite or virus in culture
Escherichia coli [8] = assay: Antibacterial activity against Escherichia coli C600Rif containing pIP1206 plasmid in presence of 50 ug/ml efflux pump inhibitor phenyl-arginine-beta-naphthylamide by Etest
Escherichia coli [9] = assay: Antibacterial activity against Escherichia coli TOP10 by Etest; summary of the method: as §1
Escherichia coli [10] = assay: Antibacterial activity against Escherichia coli TOP10 in presence of 40 ug/ml efflux pump inhibitor 1-(1-naphthylmethyl)-piperazine by Etest
Escherichia coli [11] = assay: Antibacterial activity against Escherichia coli TOP10 in presence of 50 ug/ml efflux pump inhibitor phenyl-arginine-beta-naphthylamide by Etest
Escherichia coli [12] = assay: Antibacterial activity against Escherichia coli TOP10 containing pIP1206 plasmid in presence of 40 ug/ml efflux pump inhibitor 1-(1-naphthylmethyl)-piperazine by Etest
Escherichia coli [13] = assay: Antibacterial activity against Escherichia coli TOP10 containing pIP1206 plasmid in presence of 50 ug/ml efflux pump inhibitor phenyl-arginine-beta-naphthylamide by Etest
Escherichia coli [14] = assay: Antibacterial activity against Escherichia coli TOP10 containing pAT851 plasmid by Etest; summary of the method: as §1
Escherichia coli [15] = assay: Antibacterial activity against Escherichia coli TOP10 containing pAT851 in presence of 40 ug/ml efflux pump inhibitor 1-(1-naphthylmethyl)-piperazine by Etest
Escherichia coli [16] = assay: Antibacterial activity against Escherichia coli TOP10 containing pAT851 in presence of 50 ug/ml efflux pump inhibitor phenyl-arginine-beta-naphthylamide by Etest

SMILES: NCC[C@H](O)C(=O)N[C@@H]1C[C@H](N)[C@@H](O[C@H]2O[C@H](CN)[C@@H](O)[C@H](O)[C@H]2O)[C@H](O)[C@H]1O[C@H]1O[C@H](CO)[C@@H](O)[C@H](N)[C@H]1O [AMIKACIN]
- MIC (Escherichia coli [1]): > 512 mg/L

SMILES: CC1(C)S[C@@H]2[C@H](NC(=O)[C@H](N)c3ccccc3)C(=O)N2[C@H]1C(=O)O [AMPICILLIN]
- MIC (Escherichia coli [1]): > 256 mg/L

SMILES: CO/N=C(\C(=O)N[C@@H]1C(=O)N2C(C(=O)O)=C(COC(C)=O)CS[C@H]12)c1csc(N)n1 [CEFOTAXIME]
- MIC (Escherichia coli [1]): 32 mg/L (≈ 70.3 µM)

SMILES: O=C(N[C@H](CO)[C@H](O)c1ccc([N+](=O)[O-])cc1)C(Cl)Cl [CHLORAMPHENICOL]
- MIC (Escherichia coli [1]): > 256 mg/L

SMILES: O=C(O)c1cn(C2CC2)c2cc(N3CCNCC3)c(F)cc2c1=O [CIPROFLOXACIN]
- MIC (Escherichia coli [2]): 0.023 mg/L (≈ 0.0694 µM)
- MIC (Escherichia coli [1]): > 32 mg/L
- MIC (Escherichia coli [3]): 0.023 mg/L (≈ 0.0694 µM)

SMILES: COc1c(N2CCNC(C)C2)c(F)cc2c(=O)c(C(=O)O)cn(C3CC3)c12 (centres undefined) [GATIFLOXACIN]
- MIC (Escherichia coli [2]): 0.023 mg/L (≈ 0.0613 µM)
- MIC (Escherichia coli [4]): 0.016 mg/L
- MIC (Escherichia coli [5]): 0.016 mg/L
- MIC (Escherichia coli [6]): 0.032 mg/L (≈ 0.0852 µM)
- MIC (Escherichia coli [7]): 0.016 mg/L (≈ 0.0426 µM)
- MIC (Escherichia coli [8]): 0.012 mg/L
- MIC (Escherichia coli [9]): 0.003 mg/L (≈ 0.00799 µM)
- MIC (Escherichia coli [10]): 0.002 mg/L
- MIC (Escherichia coli [11]): 0.002 mg/L
- MIC (Escherichia coli [3]): 0.003 mg/L (≈ 0.00799 µM)
- MIC (Escherichia coli [12]): 0.002 mg/L
- MIC (Escherichia coli [13]): 0.002 mg/L
- MIC (Escherichia coli [14]): 0.003 mg/L (≈ 0.00799 µM)
- MIC (Escherichia coli [15]): 0.002 mg/L
- MIC (Escherichia coli [16]): 0.002 mg/L

SMILES: CC[n+]1c(-c2ccccc2)c2cc(N)ccc2c2ccc(N)cc21.[Br-] [HOMIDIUM BROMIDE]
- MIC (Escherichia coli [2]): 128 mg/L
- MIC (Escherichia coli [4]): 64 mg/L
- MIC (Escherichia coli [5]): 128 mg/L
- MIC (Escherichia coli [6]): 128 mg/L
- MIC (Escherichia coli [7]): 64 mg/L
- MIC (Escherichia coli [8]): 64 mg/L
- MIC (Escherichia coli [9]): 128 mg/L
- MIC (Escherichia coli [10]): 64 mg/L
- MIC (Escherichia coli [11]): 64 mg/L
- MIC (Escherichia coli [3]): 128 mg/L
- MIC (Escherichia coli [12]): 64 mg/L
- MIC (Escherichia coli [13]): 64 mg/L
- MIC (Escherichia coli [14]): 128 mg/L
- MIC (Escherichia coli [15]): 64 mg/L
- MIC (Escherichia coli [16]): 128 mg/L

SMILES: NC[C@H]1O[C@H](O[C@H]2[C@H](O)[C@@H](O[C@H]3O[C@H](CO)[C@@H](O)[C@H](N)[C@H]3O)[C@H](N)C[C@@H]2N)[C@H](O)[C@@H](O)[C@@H]1O [KANAMYCIN]
- MIC (Escherichia coli [1]): > 512 mg/L

SMILES: C[C@H]1COc2c(N3CCN(C)CC3)c(F)cc3c(=O)c(C(=O)O)cn1c23.C[C@H]1COc2c(N3CCN(C)CC3)c(F)cc3c(=O)c(C(=O)O)cn1c23.O [LEVOFLOXACIN]
- MIC (Escherichia coli [2]): 0.032 mg/L
- MIC (Escherichia coli [6]): 0.032 mg/L
- MIC (Escherichia coli [9]): 0.006 mg/L
- MIC (Escherichia coli [3]): 0.006 mg/L

SMILES: CN(C)c1ccc(O)c2c1C[C@H]1C[C@H]3[C@H](N(C)C)C(O)=C(C(N)=O)C(=O)[C@@]3(O)C(O)=C1C2=O [MINOCYCLINE]
- MIC (Escherichia coli [1]): 16 mg/L (≈ 35 µM)

SMILES: COc1c(N2C[C@@H]3CCCN[C@@H]3C2)c(F)cc2c(=O)c(C(=O)O)cn(C3CC3)c12 [MOXIFLOXACIN]
- MIC (Escherichia coli [2]): 0.064 mg/L (≈ 0.159 µM)
- MIC (Escherichia coli [4]): 0.032 mg/L
- MIC (Escherichia coli [5]): 0.032 mg/L
- MIC (Escherichia coli [6]): 0.094 mg/L (≈ 0.234 µM)
- MIC (Escherichia coli [7]): 0.032 mg/L (≈ 0.0797 µM)
- MIC (Escherichia coli [8]): 0.006 mg/L
- MIC (Escherichia coli [9]): 0.004 mg/L (≈ 0.00996 µM)
- MIC (Escherichia coli [10]): 0.002 mg/L
- MIC (Escherichia coli [11]): 0.002 mg/L
- MIC (Escherichia coli [3]): 0.006 mg/L (≈ 0.0149 µM)
- MIC (Escherichia coli [12]): 0.002 mg/L
- MIC (Escherichia coli [13]): 0.002 mg/L
- MIC (Escherichia coli [14]): 0.004 mg/L (≈ 0.00996 µM)
- MIC (Escherichia coli [15]): 0.002 mg/L
- MIC (Escherichia coli [16]): 0.002 mg/L

SMILES: CCn1cc(C(=O)O)c(=O)c2ccc(C)nc21 [NALIDIXIC ACID]
- MIC (Escherichia coli [2]): 2 mg/L (≈ 8.61 µM)
- MIC (Escherichia coli [4]): 1.5 mg/L
- MIC (Escherichia coli [5]): 1.5 mg/L
- MIC (Escherichia coli [6]): 2 mg/L (≈ 8.61 µM)
- MIC (Escherichia coli [7]): 1.5 mg/L (≈ 6.46 µM)
- MIC (Escherichia coli [8]): 1.5 mg/L
- MIC (Escherichia coli [9]): 1.5 mg/L (≈ 6.46 µM)
- MIC (Escherichia coli [10]): 1 mg/L
- MIC (Escherichia coli [11]): 1 mg/L
- MIC (Escherichia coli [3]): 1.5 mg/L (≈ 6.46 µM)
- MIC (Escherichia coli [12]): 1 mg/L
- MIC (Escherichia coli [13]): 1 mg/L
- MIC (Escherichia coli [14]): 1.5 mg/L (≈ 6.46 µM)
- MIC (Escherichia coli [15]): 1 mg/L
- MIC (Escherichia coli [16]): 1 mg/L

SMILES: CCN[C@@H]1C[C@H](N)[C@@H](O[C@H]2OC(CN)=CC[C@H]2N)[C@H](O)[C@H]1O[C@H]1OC[C@](C)(O)[C@H](NC)[C@H]1O [NETILMICIN]
- MIC (Escherichia coli [1]): > 512 mg/L

SMILES: CCn1cc(C(=O)O)c(=O)c2cc(F)c(N3CCNCC3)cc21 [NORFLOXACIN]
- MIC (Escherichia coli [2]): 0.064 mg/L (≈ 0.2 µM)
- MIC (Escherichia coli [4]): 0.047 mg/L
- MIC (Escherichia coli [5]): 0.032 mg/L
- MIC (Escherichia coli [6]): 1.5 mg/L (≈ 4.7 µM)
- MIC (Escherichia coli [7]): 0.064 mg/L (≈ 0.2 µM)
- MIC (Escherichia coli [8]): 0.047 mg/L
- MIC (Escherichia coli [9]): 0.032 mg/L (≈ 0.1 µM)
- MIC (Escherichia coli [10]): 0.016 mg/L
- MIC (Escherichia coli [11]): 0.016 mg/L
- MIC (Escherichia coli [3]): 0.38 mg/L (≈ 1.19 µM)
- MIC (Escherichia coli [12]): 0.016 mg/L
- MIC (Escherichia coli [13]): 0.016 mg/L
- MIC (Escherichia coli [14]): 0.19 mg/L (≈ 0.595 µM)
- MIC (Escherichia coli [15]): 0.016 mg/L
- MIC (Escherichia coli [16]): 0.016 mg/L

SMILES: CCn1cc(C(=O)O)c(=O)c2cc(F)c(N3CCN(C)CC3)cc21 [PEFLOXACIN]
- MIC (Escherichia coli [2]): 0.094 mg/L (≈ 0.282 µM)
- MIC (Escherichia coli [6]): 0.094 mg/L (≈ 0.282 µM)
- MIC (Escherichia coli [3]): 0.023 mg/L (≈ 0.069 µM)

SMILES: CN(C)[C@@H]1C(O)=C(C(N)=O)C(=O)[C@@]2(O)C(O)=C3C(=O)c4c(O)cccc4[C@@](C)(O)[C@H]3C[C@@H]12 [TETRACYCLINE]
- MIC (Escherichia coli [1]): > 256 mg/L

SMILES: NC[C@H]1O[C@H](O[C@H]2[C@H](O)[C@@H](O[C@H]3O[C@H](CO)[C@@H](O)[C@H](N)[C@H]3O)[C@H](N)C[C@@H]2N)[C@H](N)C[C@@H]1O [TOBRAMYCIN]
- MIC (Escherichia coli [1]): > 512 mg/L
